Data reported in the RNAGym collection of RNA variant scans (doi:10.1126/science.aae0568).
Variants at the floor of the assay were thinned out.

B1: tRNA (parent)
chain: GUUCCGUUGGCGUAAUGGUAACGCGUCUCCCUCCUAAGGAGAAGACUGCGGGUUCGAGUCCCGUACGGAACG

Variants of: B1
Assay: yeast fitness relative to wild type (ratio to wild type); higher = fitter; tRNA-Arg(CCU), competitive growth, 37 C, YPD
Outline: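 For this measurement, the tRNA-Arg(CCU) gene was varied by chemical synthesis at a 3% per-site mutation rate across 69 sites, and each variant was placed at the native genomic locus in Saccharomyces cerevisiae. The pooled strains went through a 24-hour competition in YPD at 37°C in six parallel replicates, with amplicons from start and end populations read by 100-nucleotide paired-end sequencing. Darwinian fitness relative to wild type followed from the change in each genotype's frequency. Genotypes needed ≥ 100 starting reads, and estimates < 0.5 were set to 0.5.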

Q: With GUUCCGUUGGCGUAAUGGUAGCGCGUCUCCCUCCUAAGGAGCAGACUGCGGAUUCGAGUCCCGUACGGAACG [A21G A42C G52A] as the variant, how does the yeast fitness read?
A: 0.637

Q: With GCUCCGUUGCCGUAAUGGUAACGAGUCUCCUUCCUCAGGAGAAGACUACGGGUUCGAGUCCCGUACGGAACG [U2C G10C C24A C31U A36C G48A] as the variant, how does the yeast fitness read?
A: ≤ 0.5

Q: With GUGCCGUUGGAGUAAUGGUAACGCGUCUCCCUCGUAAGGAGAAGCCUGCGGGUUCGAGUCCCGUACGGAACG [U3G C11A C34G A45C] as the variant, how does the yeast fitness read?
A: ≤ 0.5

Q: For GUGCCGUUGGCGUGAUGGUAACGCGUCUCCCUCCUAAGCAGAAGACUGCGGGUUCGAGUCCCGUACGGAACG [U3G A14G G39C], which yeast fitness is on record?
A: ≤ 0.5

Q: Which yeast fitness does the source give for GCUCCGUUGGCGUAAUGGUAACGCGUCUCCCUCCUAAGGAGAUGACCGCGGGUUCGAGUCCCGUACGGAACG [U2C A43U U47C] here?
A: 0.749

Q: With GUUCCGUUGGCAUACUGGUAACGCGUCUCCUUCCUAAGGAGAAGACUGCGGGUUCGAGUCCUGUAGGGAGCG [G12A A15C C31U C62U C66G A70G] as the variant, how does the yeast fitness read?
A: ≤ 0.5

Q: For GUUCCGUUGGAGUAAUGGUAUCGCGUCUCCCUCCUAAGGAGAUGACUGCGGGUUCGGGUCCCGUACGGAACG [C11A A21U A43U A57G], which yeast fitness is on record?
A: ≤ 0.5

Q: Which yeast fitness does the source give for GUUCCGUUCGCGUAAUGGUAACGCGUCUCCCUCCUCAGGAGAAGACUGCGGGUUAGAGUCCCGUACGGAACG [G9C A36C C55A] here?
A: 0.525

Q: For GUUCCGUUGGGGUAAUGGUAACGCGUCUCCCUCCUAAGGAGAAGACAGCGGGUUCGAGUCCCGUACGGAACG [C11G U47A], which yeast fitness is on record?
A: 0.686

Q: Which yeast fitness does the source give for GUUCCGUUGGCGUAAUGGUAACGCGUCUCCCUCCUAAGGAGAAGACUGCGGGUGCGAGUCCCGUUCAGAACG [U54G A65U G67A] here?
A: 0.545

Q: Which yeast fitness does the source give for GUUCCGCUGGCACAAUGGUAACGCGCCUCCCUCCUAAGGAGAAGACUGCGGGUUCGAGUUCCGUACGGAACG [U7C G12A U13C U26C C60U] here?
A: ≤ 0.5

Q: For GUUCCGUUGGCGUAAUGGUAACGCGUCUCCAUCCUAAGGAGAAGACUGCGGGUUCGAGUACCGUACGGAACG [C31A C60A], which yeast fitness is on record?
A: 0.629

Q: For GUUCCGUUGGCGUAAUGGUUACGCGUCUCCCUCCUAAGGACAAGACUGCGGGUUCCAGUCCCGUACGCAACG [A20U G41C G56C G68C], which yeast fitness is on record?
A: ≤ 0.5

Q: For GUUCCGUUGGCGUAAUGGUAACGCGUCUCCCUCCUAAGGCGAAGACUGUGGGUUCGAGUCCCGUACGGAACG [A40C C49U], which yeast fitness is on record?
A: 0.892

Q: With GUUCCGUUGGCGUAAUGGUUGCGCGUCUCCUUCCUAAGGAGAAGAAUGCGGGUUCGAGUCCCGUACGGAACG [A20U A21G C31U C46A] as the variant, how does the yeast fitness read?
A: ≤ 0.5

Q: Which yeast fitness does the source give for GUUCCGUUGGCGUAAUGGUCACGCGUCUGCCUCCUAAGGAGAAGACUGCGGGUUCGUGUCCCGUACGGACCG [A20C C29G A57U A70C] here?
A: ≤ 0.5

Q: With GUUCCGUUGGGGUAAUGGUAACGCGUCUCCCUCGUCAGGAGAAGACUGCGGGUUCGAGUCCCGUACGGAACG [C11G C34G A36C] as the variant, how does the yeast fitness read?
A: ≤ 0.5

Q: Which yeast fitness does the source give for GUUCCGUUGGCGUAAUGGUAACGCGUCUCCCUCGUAAGGAGAAGACUGCGGGUUCGGGUCCCGUGUGGAACG [C34G A57G A65G C66U] here?
A: 0.58

Q: Which yeast fitness does the source give for GUUCGGCUGGGGUAAUGGUAACGCGUCUCCGUCCUAAGGAGAAGACUGCGGGUUCGAGUCCCGUACGGAACG [C5G U7C C11G C31G] here?
A: ≤ 0.5

Q: With GUGCCGUUGGCGUAAUGGUAACGCGUCUCCCUCCUAAGGAGAAGACUUCGGGUUCGAGUCCCGUACGGAACG [U3G G48U] as the variant, how does the yeast fitness read?
A: 0.937

Q: For GUUCCGUUGGCGUAAUGGUGACGCGUCUCCCUCCUAAGGAGAUGCCUGCGGGUUCGAGUCCCGUACCGAACG [A20G A43U A45C G67C], which yeast fitness is on record?
A: ≤ 0.5

Q: With GUUCCGUUGGCGUAAUGGUAACGCCUCUCCGUCCUAAGGAGAAGACUGCGCGUUCGAGUCCCGUACGGAACG [G25C C31G G51C] as the variant, how does the yeast fitness read?
A: ≤ 0.5

Q: With GUUCCGUUGGAGUAAUGGUAACGCGUCUCCCUCCUAAGGAAAAGUCUGCGGGUUCCAGUCCCGUACGGAACG [C11A G41A A45U G56C] as the variant, how does the yeast fitness read?
A: ≤ 0.5

Q: For GUUCCGUUCGCGUAAUGGUAACGCGUCUCCCUCCUAAGGUGAAGAUUGCGGGUUCGAGUCCCGUACGGAACG [G9C A40U C46U], which yeast fitness is on record?
A: 0.511

Q: With GUUCCGUUGGCCUAAUGGUAACGCGUCUCCCUCCUAAGAAGAAGACUGCGGGUUCGAGUCCCGUACGGAACG [G12C G39A] as the variant, how does the yeast fitness read?
A: 0.75

Q: For GUUCCGUUGGGGUAAUGGUAACACGUCUCCCUCCUAAGGAGAAGAAUGCGGGUUCGAGUCCCGUACGUAACG [C11G G23A C46A G68U], which yeast fitness is on record?
A: 0.566

Q: For GUUCCGUUGGCGUAAUGGUAACGCGUCUCCCUCCUAAGGAGAAGACUGCGGGUUCGAGUCUUGUACGGAACG [C61U C62U], which yeast fitness is on record?
A: 0.748

Q: For GUUCCGUUGGCGUAAUGGUAACGCGUCUGCCUCCUAAGGAGAAGACUGCGGGUUCAAGUCCCGUACGCAACG [C29G G56A G68C], which yeast fitness is on record?
A: ≤ 0.5

Q: With GUUCCGGUGGCGUAAUGGUAACGCGUCUCCCUCCUAUGGAGAAGAGUGCGGGUUCGAGUCCCGUACGGAACG [U7G A37U C46G] as the variant, how does the yeast fitness read?
A: ≤ 0.5

Q: Which yeast fitness does the source give for GUUCCGUCGGCAUAAUGGUAACGCGUCUCCCUCCUAAGGCGAAGACUGCGGGUUCGAGUCCCGUACGGCACG [U8C G12A A40C A69C] here?
A: 0.56

Q: With GUUCCGUUGGCGUAAUGGUAAGGUGUCUCCCUCCUAAGGAGAAGACUGCGGGUUCGAGUCCCGCACGGAACG [C22G C24U U64C] as the variant, how does the yeast fitness read?
A: 0.538

Q: For GUUCCGUUGGCGUAAUGGUAACGCGUCUCCCUACUCAGGAGAAGACUGCGGGUUCGAGUCCCGUACGGAACG [C33A A36C], which yeast fitness is on record?
A: 0.526

Q: For GUUCAGUUGGCGUAAUGGACACGGGUCUCCCUCGUAAGGAGAAGACUGCGGGUUCGAGUCCCGUACGGAACG [C5A U19A A20C C24G C34G], which yeast fitness is on record?
A: ≤ 0.5

Q: Which yeast fitness does the source give for GUUCCGUUGGCGUGAUGGUAACGCGUCUCGCUCCUCAGGAGAAGACUGCGGGUUCGAGUCCCGUACGGAACG [A14G C30G A36C] here?
A: 0.525

Q: Which yeast fitness does the source give for GUACCGUUGGCGUAAUGGUAACGCGUCUCCCUCCUAAGGAGAAACCUGCGGGAUAGAGCCCUGUACGGAACG [U3A G44A A45C U53A C55A U59C C62U] here?
A: 0.534

Q: With GUUCCGUUGACGUAAUGGUAACGGGUCUCCCUCCUAAGGAGAAGACUGCGGGUUCGAGUCCCGUACGAAACG [G10A C24G G68A] as the variant, how does the yeast fitness read?
A: 0.735

Q: Which yeast fitness does the source give for GUUCCGUUGGCGUAAUGGUAACGCGUCUCCGUCGUGAGGAGAAGACUGCGGGUUCGAGUCCCGUAAGGAACG [C31G C34G A36G C66A] here?
A: ≤ 0.5
